What is called IC50 is the point on the concentration scale where inhibition reaches its midpoint. The IC90 is the concentration needed for an effect of 90%.

Consider three compounds from ChEMBL document CHEMBL2151018, “Bioassay-guided investigation of the Tanzanian plant Pyrenacantha kaurabassana for potential anti-HIV-active compounds” (J Nat Prod, 2012).

Converted amounts (≈) assume the structure as drawn. Where only a bound is given, the exact number is not on record here.

Data set [1] in a line: (§1) Cytotoxicity against human HEK293T cells after 4 days by Alamar blue assay. In kind it is cell-based, HEK-293T. The settings on record: HEK293T cells, read-out: TC50. A general note: Alamar Blue is a resazurin reagent that responds to reducing activity.
The next data set relates to HEK-293T. The description is as §1. In kind it is cell-based. The settings on record: hek-293t, 96 h.
A short description of data set [2]: Selectivity index, ratio of TC50 for human HEK293T cells to IC90 for CXCR4-tropic HIV1 NL4-3 infected in HEK293T cells. Type of data set: toxicity, cell-based, HEK-293T. The settings on record: read-out: Selectivity Index.
Data set [3] in a line: Selectivity index, ratio of TC50 for human HEK293T cells to IC90 for CCR5-tropic HIV1 NL-AD87 infected in HEK293T cells. In kind it is toxicity, cell-based, HEK-293T. The settings on record: read-out: Selectivity Index.
A short description of data set [4]: Selectivity index, ratio of TC50 for human HEK293T cells to IC50 for CXCR4-tropic HIV1 NL4-3 infected in HEK293T cells. In kind it is toxicity, cell-based, HEK-293T. The settings on record: read-out: Selectivity Index.
Data set [5] in a line: Selectivity index, ratio of TC50 for human HEK293T cells to IC50 for CCR5-tropic HIV1 NL-AD87 infected in HEK293T cells. In kind it is toxicity, cell-based, HEK-293T. The settings on record: read-out: Selectivity Index.
For data set [6], the system named is Human immunodeficiency virus 1. Briefly: Antiviral activity against CXCR4-tropic HIV1 NL4-3 infected in HEK293T cells assessed as inhibition of viral replication after 4 days by beta-galactosidase reporter gene assay. Type of data set: functional, organism-based. The settings on record: Human immunodeficiency virus 1, NL4-3, HEK-293T, 96 h. The gist of the method: (§2)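 Measured in the proprietary deCIPhR cell-based system using fully replicative virus. Two HIV lab strains from molecular clones differing in coreceptor tropism were used: pNL4-3 (CXCR4 usage) and pNL-AD87 (CCR5 usage). IC50 is the 50% inhibitory concentration in the anti-HIV assay, expressed in μg/mL; IC90 was also determined.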

The test system of data set [7] is Human immunodeficiency virus 1. Nature of the data set: Antiviral activity against CCR5-tropic HIV1 NL-AD87 infected in HEK293T cells assessed as inhibition of viral replication after 4 days by beta-galactosidase reporter gene assay. Type of data set: functional, organism-based. The settings on record: Human immunodeficiency virus 1, NL-AD87, HEK-293T, 96 h. The gist of the method:
as §2
(Reporter assays use an easily measured gene product as a stand-in for the process of interest.)

As to `COc1cc2c(c(-c3cc(O)c4c(O)c5oc6c(C(=O)O)cc(C)cc6c(=O)c5c(OC)c4c3OC)c1)CC(C)OC2=O` (stereo not given), in data set [1], the CC50 at 96 h is 31 µg/mL (≈ 52.9 µM). Besides, the TC90 in the data set with HEK-293T came out at 154 µg/mL (≈ 263 µM). Besides, the selectivity ratio in data set [2] was determined as 7; in data set [3] it was 7; in data set [4], 15.5; in data set [5], 15.5. For the same compound, the IC50 in data set [6] and in data set [7] was 2 µg/mL (≈ 3.41 µM) each time. Besides, the IC90 in data set [6] and in data set [7] was 22 µg/mL (≈ 37.5 µM) each time.
For the compound enfuvirtide, in data set [6], the IC50 was 0.01 µg/mL and the IC90 came out at 0.026 µg/mL. For the same compound, in data set [7], the IC50 was 0.01 µg/mL and the concentration for an effect of 90% (IC90) amounted to 0.026 µg/mL.
As for `COc1cc2c(c(-c3cc(O)c4c(O)c5oc6c(C(=O)O)cc(C)cc6c(=O)c5c(O)c4c3OC)c1)CC(C)OC2=O` (stereo not given), the CC50 at 96 h in data set [1] is greater than 12.5 µg/mL. The compound also showed a TC90 with HEK-293T greater than 12.5 µg/mL. Also, in data set [6], the IC50 amounted to 21 µg/mL (≈ 36.7 µM) and the IC90 came out at 111 µg/mL (≈ 194 µM). In data set [7], the IC50 was found to be 21 µg/mL (≈ 36.7 µM) and the IC90 is 111 µg/mL (≈ 194 µM).
